Converted amounts (≈) assume the structure as drawn. Numbered stars: 1 amine (or outer) side, 2 acyl side, 3 side chain; on linkers, the order of the positions; unused ones are H or OH. Bridge positions count the residues as written; N and C are the ends. Square brackets hold non-standard residues; d marks the D form. Peptide text beside a SMILES is read from it. * marks the point of attachment. hTyr(3S-OH,4S-OH,3'-OSO3H) = N[C@H](C(=O)O)[C@H](O)[C@@H](O)c1ccc(O)c(OS(=O)(=O)O)c1; pTerphenylCO(4''-OnC5H11) = CCCCCOc1ccc(-c2ccc(-c3ccc(C(=O)*)cc3)cc2)cc1; Orn(4R-OH,5R-OH) = O=C([C@H](C[C@@H](O)[C@@H](O)N[*:3])N[*:1])[*:2]; hTyr(3S-OH,4S-OH) = N[C@H](C(=O)O)[C@H](O)[C@@H](O)c1ccc(O)cc1; Pro(3S-OH,4S-Me) = C[C@H]1CN[C@H](C(=O)O)[C@H]1O; X1 = CCCCCOc1ccc(-c2cc(-c3ccc(C(=O)*)cc3)no2)cc1; Gln(3R-OH) = NC(=O)C[C@@H](O)[C@H](N)C(=O)O; Hyp = O=C(O)[C@@H]1C[C@@H](O)CN1
Legend:
Format in all cases: functional
[1] = Antifungal activity against Lichtheimia ramosa clinical isolate after 48 hrs by EUCAST method
Summary of the method: (§1)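 EUCAST broth microdilution, with spore inoculum counted in a hematocytometer. Final drug concentrations were 16 to 0.03 or 8 to 0.015 mg/liter depending on agent. Plates were incubated at 35°C in humid air and read visually with a mirror at 24 and 48 h. Endpoint was complete visual growth inhibition, except for echinocandins, where it was MEC (altered hyphal morphology versus growth control). Aspergillus QC strains were included.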

Lichtheimia corymbifera [2] = assay: Antifungal activity against Lichtheimia corymbifera clinical isolate after 24 hrs by EUCAST method; summary of the method: as §1
[3] = Antifungal activity against Lichtheimia ramosa clinical isolate after 24 hrs by EUCAST method; summary of the method: as §1
[4] = Antifungal activity against Lichtheimia ornata clinical isolate after 48 hrs by EUCAST method; summary of the method: as §1
[5] = Antifungal activity against Lichtheimia ornata clinical isolate after 24 hrs by EUCAST method; summary of the method: as §1
Lichtheimia corymbifera [6] = assay: Antifungal activity against Lichtheimia corymbifera clinical isolate after 48 hrs by EUCAST method; summary of the method: as §1

Compound | MIC [1] [mg/L] | MIC (Lichtheimia corymbifera [2]) [mg/L] | MIC [3] [mg/L] | MIC [4] [mg/L] | MIC [5] [mg/L] | MIC (Lichtheimia corymbifera [6]) [mg/L]
C[C@@H]1[C@H](O)[C@@H](C)/C=C/C=C/C=C/C=C/C=C/C=C/C=C/[C@H](O[C@@H]2O[C@H](C)[C@@H](O)[C@H](N)[C@@H]2O)C[C@@H]2O[C@](O)(C[C@@H](O)C[C@@H](O)[C@H](O)CC[C@@H](O)C[C@@H](O)CC(=O)O[C@H]1C)C[C@H](O)[C@H]2C(=O)O [AMPHOTERICIN B] | 0.14 (≈ 0.152 µM) | 0.07 (≈ 0.0758 µM) | 0.08 (≈ 0.0866 µM) | 0.12 (≈ 0.13 µM) | 0.12 (≈ 0.13 µM) | 0.14 (≈ 0.152 µM)
CCCCCOc1ccc(-c2ccc(-c3ccc(C(=O)N[C@H]4C[C@@H](O)[C@@H](O)NC(=O)[C@@H]5[C@@H](O)[C@@H](C)CN5C(=O)[C@H]([C@@H](C)O)NC(=O)[C@H]([C@H](O)[C@@H](O)c5ccc(O)cc5)NC(=O)[C@@H]5C[C@@H](O)CN5C(=O)[C@H]([C@@H](C)O)NC4=O)cc3)cc2)cc1 [ANIDULAFUNGIN] ({pTerphenylCO(4''-OnC5H11)}-[Orn(4R-OH,5R-OH)]T[Hyp][hTyr(3S-OH,4S-OH)]T[Pro(3S-OH,4S-Me)]; lactam 1-C) | 5.15 (≈ 4.52 µM) | 1.99 (≈ 1.75 µM) | 3.58 (≈ 3.14 µM) | 32 (≈ 28.1 µM) | 4 (≈ 3.51 µM) | 10.8 (≈ 9.48 µM)
CC[C@H](C)C[C@H](C)CCCCCCCCC(=O)N[C@H]1C[C@@H](O)[C@@H](NCCN)NC(=O)[C@@H]2[C@@H](O)CCN2C(=O)[C@H]([C@H](O)CCN)NC(=O)[C@H]([C@H](O)[C@@H](O)c2ccc(O)cc2)NC(=O)[C@@H]2C[C@@H](O)CN2C(=O)[C@H]([C@@H](C)O)NC1=O [CASPOFUNGIN] | 21.4 (≈ 19.6 µM) | 9.27 (≈ 8.48 µM) | 11 (≈ 10.1 µM) | 32 (≈ 29.3 µM) | 32 (≈ 29.3 µM) | 10 (≈ 9.16 µM)
CCC(C)n1ncn(-c2ccc(N3CCN(c4ccc(OCC5COC(Cn6cncn6)(c6ccc(Cl)cc6Cl)O5)cc4)CC3)cc2)c1=O (centres undefined) [ITRACONAZOLE] | 2.38 (≈ 3.37 µM) | 0.62 (≈ 0.879 µM) | 0.92 (≈ 1.3 µM) | 1 (≈ 1.42 µM) | 0.5 (≈ 0.709 µM) | 1.03 (≈ 1.46 µM)
CCCCCOc1ccc(-c2cc(-c3ccc(C(=O)N[C@H]4C[C@@H](O)[C@@H](O)NC(=O)[C@@H]5[C@@H](O)[C@@H](C)CN5C(=O)[C@H]([C@H](O)CC(N)=O)NC(=O)[C@H]([C@H](O)[C@@H](O)c5ccc(O)c(OS(=O)(=O)O)c5)NC(=O)[C@@H]5C[C@@H](O)CN5C(=O)[C@H]([C@@H](C)O)NC4=O)cc3)no2)cc1 [MICAFUNGIN] (X1-[Orn(4R-OH,5R-OH)]T[Hyp][hTyr(3S-OH,4S-OH,3'-OSO3H)][Gln(3R-OH)][Pro(3S-OH,4S-Me)]; lactam 1-C) | 21.4 (≈ 16.8 µM) | 8.92 (≈ 7.02 µM) | 6.85 (≈ 5.39 µM) | 32 (≈ 25.2 µM) | 32 (≈ 25.2 µM) | 12.6 (≈ 9.95 µM)
CC[C@@H]([C@H](C)O)n1ncn(-c2ccc(N3CCN(c4ccc(OC[C@@H]5CO[C@@](Cn6cncn6)(c6ccc(F)cc6F)C5)cc4)CC3)cc2)c1=O [POSACONAZOLE] | 0.69 (≈ 0.985 µM) | 0.37 (≈ 0.528 µM) | 0.32 (≈ 0.457 µM) | 0.25 (≈ 0.357 µM) | 0.25 (≈ 0.357 µM) | 0.58 (≈ 0.828 µM)
C[C@@H](c1nc(-c2ccc(C#N)cc2)cs1)[C@](O)(Cn1cncn1)c1ccc(F)cc1F [RAVUCONAZOLE] | 3.42 (≈ 7.82 µM) | 1.34 (≈ 3.06 µM) | 1.44 (≈ 3.29 µM) | 2 (≈ 4.57 µM) | 1 (≈ 2.29 µM) | 1.86 (≈ 4.25 µM)
CN(C/C=C/C#CC(C)(C)C)Cc1cccc2ccccc12 [TERBINAFINE] | 1 (≈ 3.43 µM) | 0.48 (≈ 1.65 µM) | 0.56 (≈ 1.92 µM) | 0.5 (≈ 1.72 µM) | 0.25 (≈ 0.858 µM) | 0.75 (≈ 2.57 µM)
C[C@@H](c1ncncc1F)[C@](O)(Cn1cncn1)c1ccc(F)cc1F [VORICONAZOLE] | 15.1 (≈ 43.1 µM) | 11.1 (≈ 31.8 µM) | 12.6 (≈ 36 µM) | 16 (≈ 45.8 µM) | 16 (≈ 45.8 µM) | 11.5 (≈ 33 µM)
